In ChEMBL document CHEMBL1142278, “Efficient inhibition of iron superoxide dismutase and of Trypanosoma cruzi growth by benzo[g]phthalazine derivatives functionalized with one or two imidazole rings” (J Med Chem, 2008):

What was measured:
Trypanosoma cruzi [1] = assay: Inhibition of Iron superoxide dismutase in Trypanosoma cruzi epimastigotes at 25 uM
[2] = biological target: Superoxide dismutase [Cu-Zn] (Homo sapiens) (UniProt P00441); assay: inhibition of CuZn-SOD in human erythrocytes at 2.5 uM; type: cell-based
Chain of Superoxide dismutase [Cu-Zn] (Homo sapiens) (P00441 whole entry): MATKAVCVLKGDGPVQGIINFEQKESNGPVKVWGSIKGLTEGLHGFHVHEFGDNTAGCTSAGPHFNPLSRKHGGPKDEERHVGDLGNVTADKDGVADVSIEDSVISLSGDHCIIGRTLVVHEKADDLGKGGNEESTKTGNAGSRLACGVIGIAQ

[3] = biological target: Superoxide dismutase [Cu-Zn] (Homo sapiens) (UniProt P00441); assay: inhibition of CuZn-SOD in human erythrocytes at 125 uM; type: cell-based
Trypanosoma cruzi [4] = assay: Antiparasitic activity against Trypanosoma cruzi epimastigotes after 48 hrs; type: functional, organism-based
Outline: (§1)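 Epimastigotes were cultured with compound at 2.5, 25 and 125 µM, and growth inhibition was read at 24, 48 or 72 h. IC50 was calculated by linear regression from Kc values at those concentrations. Results are the average of three separate determinations.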

Trypanosoma cruzi [5] = assay: Antiparasitic activity against Trypanosoma cruzi epimastigotes after 24 hrs; type: functional, organism-based; outline: as §1
Trypanosoma cruzi [6] = assay: Inhibition of Iron superoxide dismutase in Trypanosoma cruzi epimastigotes at 2.5 uM
Trypanosoma cruzi [7] = assay: Antiparasitic activity against Trypanosoma cruzi epimastigotes after 72 hrs; type: functional, organism-based; outline: as §1
Trypanosoma cruzi [8] = assay: Inhibition of Iron superoxide dismutase in Trypanosoma cruzi epimastigotes at 125 uM
[9] = biological target: Superoxide dismutase [Cu-Zn] (Homo sapiens) (UniProt P00441); assay: inhibition of CuZn-SOD in human erythrocytes at 25 uM; type: cell-based
[10] = Toxicity in african green monkey Vero cells after 72 hrs; type: cell-based; details: African green monkey (Chlorocebus sabaeus)
Outline: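 Vero cells were cultured with compound for 72 h. The cytotoxic IC50 was derived by linear regression from Kc values at 2.5, 25 and 125 µM. Results are the average of three separate determinations.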

Trypanosoma cruzi [11] = assay: Antiparasitic activity against Trypanosoma cruzi in Vero cells assessed as reduction of trypomastigotes at 10 uM on day 8 relative to control; type: functional; design: scale not given: the % may be the effect or the level left
Outline: (§2)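 Vero cells (1 × 10^5) were grown for 2 days, then infected with 1 × 10^6 T. cruzi metacyclic forms, adding compound (10 µM) at the same time. Cultures were followed over days 1–8. Read-outs were % infected cells, mean amastigotes per infected cell, and trypomastigotes in the medium, each compared with an untreated control. Values are means of three separate experiments.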

Trypanosoma cruzi [12] = assay: Antiparasitic activity against Trypanosoma cruzi in Vero cells assessed as reduction of amastigotes at 10 uM on day 8 relative to control; type: functional; design: scale not given: the % may be the effect or the level left; outline: as §2
Trypanosoma cruzi [13] = assay: Antiparasitic activity against Trypanosoma cruzi in Vero cells assessed as reduction of infection rate at 10 uM relative to control; type: functional; design: scale not given: the % may be the effect or the level left; outline: as §2

| Compound | inhibition (Trypanosoma cruzi [1]) | inhibition [2] | inhibition [3] | IC50 (Trypanosoma cruzi [4]) | IC50 (Trypanosoma cruzi [5]) | inhibition (Trypanosoma cruzi [6]) | IC50 (Trypanosoma cruzi [7]) | inhibition (Trypanosoma cruzi [8]) | inhibition [9] | IC50 at 72 h [10] | Activity (Trypanosoma cruzi [11]) | Activity (Trypanosoma cruzi [12]) | Activity (Trypanosoma cruzi [13]) |
| --- | --- | --- | --- | --- | --- | --- | --- | --- | --- | --- | --- | --- | --- |
| Clc1nnc(NCCc2c[nH]cn2)c2cc3ccccc3cc12 | 91% | 0% | 11% | 34.6 µM | 108 µM | 50% | < 0.3 µM | 100% | 0% | 213 µM | >50% | 55% | 81% |
| Clc1nnc(NCCCn2ccnc2)c2cc3ccccc3cc12 | 93% | 7% | 27% | 46.9 µM | 51 µM | 80% | 13.7 µM | 94% | 22% | 146 µM |  |  | 74% |
| O=C(Cn1ccnc1[N+](=O)[O-])NCc1ccccc1 [BENZNIDAZOLE] |  |  |  |  |  |  | 15.8 µM |  |  |  |  |  |  |
| c1ccc2cc3c(NCCc4cnc[nH]4)nnc(NCCc4cnc[nH]4)c3cc2c1 |  |  |  |  |  |  |  |  |  | 88.7 µM |  |  |  |
| c1ccc2cc3c(NCCCn4ccnc4)nnc(NCCCn4ccnc4)c3cc2c1 | 42% | 2% | 18% | 34.8 µM | 53.4 µM | 32% | < 0.2 µM | 100% | 12% | 69.3 µM | >50% | 44% | 84% |
| c1ccc2cc3c(NCCc4c[nH]cn4)nnc(NCCc4c[nH]cn4)c3cc2c1 | 53% | 0% | 6% | 35.1 µM | 61.1 µM | 46% | 14.2 µM | 86% | 5% |  |  |  | >50% |
